The list is not random: actives were taken first. Their share in the collection is about 0.59%.
V1aR counter – counter-screen for oxytocin receptor agonists: human V1a receptor agonists; CHO-V1R cells, Fluo-8 calcium fluorescence, agonist mode; 0% DMSO, 100% 3 nM vasopressin; hit rate 0.25% among 320,000; activation, % at 3 µM; AID 2797;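 active means activation above the mean activation of all tested compounds plus 3 SD, per screening run, cut at about 20% in these data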;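 further: signal is peak over basal fluorescence ratio across a 100 second FLIPR read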
Target sequence (P37288 whole entry, looked up): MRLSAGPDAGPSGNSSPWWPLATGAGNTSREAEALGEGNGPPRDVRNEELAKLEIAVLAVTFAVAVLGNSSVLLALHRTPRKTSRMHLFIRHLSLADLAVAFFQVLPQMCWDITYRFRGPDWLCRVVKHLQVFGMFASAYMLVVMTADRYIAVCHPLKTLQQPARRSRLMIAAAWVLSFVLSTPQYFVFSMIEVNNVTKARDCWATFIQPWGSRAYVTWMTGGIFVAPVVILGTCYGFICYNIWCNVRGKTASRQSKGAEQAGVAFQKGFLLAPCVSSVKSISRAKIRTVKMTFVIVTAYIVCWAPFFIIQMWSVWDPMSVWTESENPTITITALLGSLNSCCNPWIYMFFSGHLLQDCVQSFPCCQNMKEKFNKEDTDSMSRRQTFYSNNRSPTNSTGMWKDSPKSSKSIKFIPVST
OXTR potentiate – human OXTR potentiation | CHO-OTR cells, Fluo-8 calcium fluorescence, potentiator mode; 0% = oxytocin EC15, 100% = EC100 | activation, % at 3 µM | hit rate 0.061% among 320,000;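 active means activation above that plate's cutoff, the mean activation of tested compounds plus 3 SD, cut at about 6.6% in these data, passing the limit was not always enough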
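Replication – single well per compound, singlicate · Assay system – CHO cell line stably expressing human OTR · Timing – 6 min pre-incubation, 100 s read · Measure – normalized max/min fluorescence ratio, % activation · Doses – 3.0 µM, one dose · Detection – Fluo-8 calcium dye fluorescence · Probe or stimulus – oxytocin near EC15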
TRPML3 agonist – agonists of human TRPML3 channel; hit rate 0.29% among 220,000; Q8TDD5; AID 1448; activation, % at 3 µM; HEK293 TRPML3-YFP, Fluo-8 calcium fluorescence; 100% = the carbachol control signal;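 active means activation above its plate's cutoff, the mean activation of the plate's test wells plus 3 SD, cut at about 12% in these data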
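Test system: HEK293 cells stably carrying human TRPML3-YFP; Doses: single dose, 3 µM final nominal compound, 0.3% DMSO final; Schedule: dye loading 1 h 37 °C then 30 min ambient, 125 s read; Technique: Fluo-8 calcium fluorescence; Benchmarks: high control carbachol 87 µM, low control DMSO.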
zfTRPN1 agonist – agonists of zebrafish TRPN1 channel; AID 1424; hit rate 0.18% among 220,000; activation, % at 3 µM; HEK293 zebrafish TRPN1-YFP, Fluo-8 calcium fluorescence; 100% = response to 87 µM carbachol;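 active means activation above its plate's cutoff, the mean activation of test wells on that plate plus 3 SD, cut at about 19% in these data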
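Material: zebrafish TRPN1-YFP in HEK293 cells. Doses: one dose of 3 µM, 0.3% DMSO. Incubation: dye 1 h 37 °C plus 30 min RT. Measured by: intracellular calcium fluorescence with Fluo-8.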
OXTR agonist – human OXTR agonism; hit rate 0.32% among 320,000; P30559; activation, % at 3 µM; CHO-OTR cells, Fluo-8 calcium fluorescence; normalized: DMSO 0%, oxytocin 100%;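 active means activation above the mean of all tested compounds plus 3 SD, cutoff set per screening run, cut at about 20% in these data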;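 further: peak over basal fluorescence ratio from a 100 s FLIPR kinetic read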
Large screens that a line does not name were inactive.

Cc1ccc(N/N=C(\C#N)C(N)=S)cc1C	TRPML3 agonist 13, zfTRPN1 agonist 24
COc1ccc(N=Cc2sc(O)c3ccccc23)cc1	V1aR counter 76.6, TRPML3 agonist 27.6, zfTRPN1 agonist 33.4, OXTR agonist 57.6
C=CCn1cc(C(=O)N2CCN(c3ccccc3)CC2)c(=O)c2cc(S(=O)(=O)N3CCCC3)ccc21	none (no result: TRPML3 agonist, zfTRPN1 agonist)
Cc1ccc(NC(=O)C2C3C=CC(O3)C2C(=O)O)c(C)c1 (centres undefined)	none (no result: TRPML3 agonist, zfTRPN1 agonist)
COc1cc(/C=C/C(=O)OCC(=O)c2ccc(OC(F)F)cc2)ccc1O	V1aR counter 21, OXTR agonist 34 (no result: TRPML3 agonist, zfTRPN1 agonist)
COc1ccccc1N(CC(=O)NC(C)(C)C)S(=O)(=O)c1cccs1	zfTRPN1 agonist 42
CN1Cc2sc(NC(=S)NC(=O)c3ccccc3)c(C#N)c2CC1(C)C	V1aR counter 34, OXTR agonist 32
CCN(CC)CCN1C(=O)C(=O)/C(=C(/O)c2ccc(S(=O)(=O)N3CCOCC3)cc2)C1c1ccc(C)cc1 (centres undefined)	none (no result: TRPML3 agonist, zfTRPN1 agonist)
Cc1cc(NS(=O)(=O)c2ccc(NC(=O)c3c(F)c(F)c(F)c(F)c3F)cc2)nc(C)n1	none (no result: TRPML3 agonist, zfTRPN1 agonist)
CN(CCOc1ccccc1)C(=O)c1ccc(F)c(S(=O)(=O)N2CCOCC2)c1	none (no result: TRPML3 agonist, zfTRPN1 agonist)
COc1ccc(C(C)NC(=O)Nc2ccc(C(C)=O)cc2)cc1OC (centres undefined)	none (no result: TRPML3 agonist, zfTRPN1 agonist)
O=c1c2cc(F)ccc2sn1-c1ccccc1	none (no result: TRPML3 agonist, zfTRPN1 agonist)
CCOc1ccccc1N(CC(=O)N1CCOCC1)S(=O)(=O)c1ccc(SC)cc1	TRPML3 agonist 198.5, zfTRPN1 agonist 57.5 (no result: V1aR counter, OXTR potentiate, OXTR agonist)
N#Cc1ccc(NC(=O)Nc2cccc(C#N)c2)cc1	TRPML3 agonist 12, zfTRPN1 agonist 23 (no result: V1aR counter, OXTR potentiate, OXTR agonist)
COc1cc2[nH]c(=O)n(C3CCCCC3)c(=O)c2cc1OC	none
O=c1c2[nH]c3ccccc3c2ncn1CCC1=CCCCC1	none
COc1ccc(N/N=C(\C#N)C(=N)SCc2ccccc2)cc1	TRPML3 agonist 15, zfTRPN1 agonist 19 (no result: V1aR counter, OXTR potentiate, OXTR agonist)
CC(Oc1ccccc1)C(=O)Nc1nnc(S(=O)(=O)Nc2ccccc2)s1 (centres undefined)	none (no result: TRPML3 agonist, zfTRPN1 agonist)
CC(OC(=O)c1c2c(nc3ccccc13)/C(=C\c1ccc3c(c1)OCO3)CCC2)C(=O)Nc1ccc(S(N)(=O)=O)cc1 (centres undefined)	TRPML3 agonist 21.7, zfTRPN1 agonist 27.9 (no result: V1aR counter, OXTR potentiate, OXTR agonist)
O=C(Cc1ccc(Cl)cc1)Nc1ncc([N+](=O)[O-])s1	zfTRPN1 agonist 22 (no result: V1aR counter, OXTR potentiate, OXTR agonist)
C/C(=N\Nc1ccc(C(=O)O)cc1)c1ccc(Cl)s1	V1aR counter 34, OXTR agonist 24 (no result: TRPML3 agonist, zfTRPN1 agonist)
CCC1(c2ccccc2)NC(=O)N(CC(=O)Nc2cccnc2Cl)C1=O (centres undefined)	none (no result: TRPML3 agonist, zfTRPN1 agonist)
O=C(NCc1cccc(F)c1)c1cccc2c1C(=O)c1ccc(N3CCCC3)cc1S2(=O)=O	V1aR counter 26.2, OXTR agonist 20.0 (no result: TRPML3 agonist, zfTRPN1 agonist)
O=S(=O)(c1ccc(F)c(F)c1)N1CCC2(CC1)OCCO2	none (no result: TRPML3 agonist, zfTRPN1 agonist)
Cc1ccc(NS(=O)(=O)c2ccc(C(=O)N3CCC3)cc2)cc1	none (no result: TRPML3 agonist, zfTRPN1 agonist)
CCN(CC(=O)NCc1ccc(Cl)cc1)C(=O)CCc1ccccc1O	none (no result: TRPML3 agonist, zfTRPN1 agonist)
O=C1NC(=O)C(CC(=O)N(Cc2ccco2)C2(C(=O)NC3CCCC3)CCCCC2)N1 (centres undefined)	none
CC1(c2ccc(OC(F)F)cc2)NC(=O)N(CC(=O)Nc2cccnc2Cl)C1=O (centres undefined)	V1aR counter 47.5, OXTR agonist 60.1 (no result: TRPML3 agonist, zfTRPN1 agonist)
CCn1c(CC(=O)Nc2ccccc2)nnc1SCC(=O)Nc1nnc(C)s1	none (no result: TRPML3 agonist, zfTRPN1 agonist)
N#CNC(=Nc1cccc(F)c1)SCc1cccc(F)c1	TRPML3 agonist 13
CC1CCN(c2ccc3c(c2)S(=O)(=O)c2cccc(C(=O)NCc4cccc(F)c4)c2C3=O)CC1	V1aR counter 37.8, OXTR agonist 49.8 (no result: TRPML3 agonist, zfTRPN1 agonist)
Cc1ccc(N=Nc2[nH]c3ccccc3c2O)cc1	V1aR counter 22.4, OXTR agonist 32.3
Cc1ccc(C(=O)NNC(=S)NC(=O)c2ccc(Cl)cc2)cc1	V1aR counter 81, TRPML3 agonist 83, zfTRPN1 agonist 143, OXTR agonist 91
CCC(NC(=O)Nc1nnc(C(F)(F)F)s1)(C(F)(F)F)C(F)(F)F	TRPML3 agonist 23.3, zfTRPN1 agonist 26.5
COc1cc(C(=O)O/N=C2/C=C(C)C(=O)C=C2C)cc(OC)c1OC	none
COc1ccc(C(=O)NC(=S)NNC(=O)c2ccccc2C)cc1	V1aR counter 60, OXTR agonist 58 (no result: TRPML3 agonist, zfTRPN1 agonist)
Cc1cccc(C(=O)OC(C)C(=O)NCC2CCCCC2)c1O (centres undefined)	none (no result: TRPML3 agonist, zfTRPN1 agonist)
O=C(c1ccccc1)c1ccc(C(=O)N2CCCC(C(F)(F)F)C2)cc1 (centres undefined)	none (no result: TRPML3 agonist, zfTRPN1 agonist)
O=C1NC(=O)C2(COC(c3ccccc3Cl)OC2)S1 (centres undefined)	none
COc1ccc(C(OCC(O)CNCCc2ccc(S(N)(=O)=O)cc2)c2ccc(OC)cc2)cc1 (centres undefined)	none (no result: TRPML3 agonist, zfTRPN1 agonist)
CCCn1c(SCC(=O)NC2CCCCC2)nnc1-c1ccco1	none (no result: TRPML3 agonist, zfTRPN1 agonist)
OCCCc1nc2n(n1)C(c1cccs1)C=C(c1ccc(Br)cc1)N2 (centres undefined)	V1aR counter 109, OXTR agonist 160
Cc1ccc(C2c3c(C)nn(-c4ccc([N+](=O)[O-])cc4)c3N=C3C(=O)Nc4ccccc4N32)cc1 (centres undefined)	TRPML3 agonist 32.9, zfTRPN1 agonist 25.9
O=C(c1ccc(S(=O)(=O)Nc2ccccc2)cc1)N1CCCC(C(F)(F)F)C1 (centres undefined)	V1aR counter 43, OXTR agonist 36 (no result: TRPML3 agonist, zfTRPN1 agonist)
Nc1ccc2nc(CCc3ccccc3)[nH]c2c1	none
O=C(COc1ccc2ccccc2c1)N[C@@H](C(=O)O)c1ccc(O)cc1	none (no result: TRPML3 agonist, zfTRPN1 agonist)
CCCCn1c(N)c(N(CC(C)C)C(=O)c2ccc(Cl)c(S(=O)(=O)N3CCCC3)c2)c(=O)[nH]c1=O	none (no result: TRPML3 agonist, zfTRPN1 agonist)
O=C(NCCNC(=O)c1ccccn1)c1ccccc1	none (no result: TRPML3 agonist, zfTRPN1 agonist)
C=C(C)CN(CC)C(=O)COc1ccc(S(=O)(=O)Nc2ccc(OC)cc2)cc1	V1aR counter 24.1, OXTR agonist 28.8
FC(F)(F)c1cnc(NNC(=S)Nc2ccccc2Cl)c(Cl)c1	TRPML3 agonist 17, zfTRPN1 agonist 29
COc1ccc(OC)c(/C=C2/Sc3ccccc3C2=O)c1	V1aR counter 28, OXTR agonist 24
CC(C)CCN1C(N(C)C)=NC[C@@H]1C	none (no result: TRPML3 agonist, zfTRPN1 agonist)
Cc1cc(/C=C2/C(=O)N(C)C(=S)N2C)ccc1N1CCCC1	V1aR counter 29, OXTR agonist 23

Bioassay records: PubChem BioAssay, The Scripps Research Institute Molecular Screening Center
